Measurements reported in ChEMBL document CHEMBL5724801, “EUbOPEN Chemogenomics Library - Multiplex” (2024).
“And” between values parts separate entries of the source, which are not always exact repeats. Equal entries are not always repeated.

Test system: U2OS
Assay: Multiplex assay against U2OS
Assay type: toxicity, cell-based
Conditions: human
In short: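 With compound added, live cells were imaged on a CQ1 microscope at 37°C and 5% CO2; staining with Hoechst33342, BioTracker Green Microtubule Cytoskeleton Dye, MitoTracker Red and Annexin V Alexa Fluor 680 had been done at seeding. The CellPathfinder machine-learning gating scheme split cells into Hoechst high-intensity objects or normal cells, normal cells into healthy, pyknosed or fragmented nuclei, and pyknosed cells into mitotic or apoptotic. The tubulin, mitochondrial-mass and membrane-permeability phenotypes are per cents of healthy-nucleus cells.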

[1] = 12 h, 1 µM, compound concentration 1 uM
[2] = 12 h, 10 µM, compound concentration 10 uM
[3] = 24 h, 1 µM, compound concentration 1 uM
[4] = 24 h, 10 µM, compound concentration 10 uM
[5] = 48 h, 1 µM, compound concentration 1 uM
[6] = 48 h, 10 µM, compound concentration 10 uM

COc1ccc2nc3ccc(OC)cc3c(SCCCN)c2c1.Cl
Population Apoptotic (%) [1]: 33.33% and 48.15% | Population Fragmented Nuclei (%) [1]: 5.01% and 5.7% | Population Healthy Nuclei (%) [1]: 88.22% and 80.31% | Population Hoechst High Intensity Objects (%) [1]: 0% | Population Membrane Permeable-Phenotype (%) [1]: 0.85% and 1.94% | Population Mitochondria Different-Phenotype (%) [1]: 0% and 12.26% | Population Mitotic Cells (%) [1]: 66.67% and 51.85% | Population Normal (%) [1]: 100% | Population Pyknosed Nuclei (%) [1]: 6.77% and 13.99% | Population Tubulin-Different-Phenotype (%) [1]: 1.14% and 0% | Total Cell Count [1]: 399 and 193 | Population Apoptotic (%) [2]: 50% and 100% | Population Fragmented Nuclei (%) [2]: 77.73% and 91.54% | Population Healthy Nuclei (%) [2]: 21.48% and 8.25% | Population Hoechst High Intensity Objects (%) [2]: 8.43% and 7.62% | Population Normal (%) [2]: 91.57% and 92.38% | Population Pyknosed Nuclei (%) [2]: 0.79% and 0.21% | Population Tubulin-Different-Phenotype (%) [2]: 28.57% and 40.17% | Total Cell Count [2]: 1388 and 1535 | Population Apoptotic (%) [3]: 29.73% and 51.52% | Population Fragmented Nuclei (%) [3]: 3.05% and 1.4% | Population Healthy Nuclei (%) [3]: 89.9% and 83.18% | Population Hoechst High Intensity Objects (%) [3]: 0% | Population Membrane Permeable-Phenotype (%) [3]: 0.85% and 2.81% | Population Mitochondria Different-Phenotype (%) [3]: 0% and 7.3% | Population Mitotic Cells (%) [3]: 70.27% and 48.48% | Population Normal (%) [3]: 100% | Population Pyknosed Nuclei (%) [3]: 7.05% and 15.42% | Population Tubulin-Different-Phenotype (%) [3]: 1.06% and 1.69% | Total Cell Count [3]: 525 and 214 | Population Apoptotic (%) [4]: 50% and 78.57% | Population Fragmented Nuclei (%) [4]: 75.02% and 91.84% | Population Hoechst High Intensity Objects (%) [4]: 12.85% and 7.48% | Population Mitotic Cells (%) [4]: 50% and 21.43% | Population Normal (%) [4]: 87.15% and 92.52% | Population Pyknosed Nuclei (%) [4]: 0.64% and 0.94% | Population Tubulin-Different-Phenotype (%) [4]: 6.62% and 18.52% | Total Cell Count [4]: 1424 and 1617 | Population Apoptotic (%) [5]: 46.15% and 46.51% | Population Fragmented Nuclei (%) [5]: 3.96% and 4.36% | Population Healthy Nuclei (%) [5]: 90.62% and 82.24% | Population Hoechst High Intensity Objects (%) [5]: 0% | Population Membrane Permeable-Phenotype (%) [5]: 1.03% and 0.76% | Population Mitochondria Different-Phenotype (%) [5]: 0% and 2.65% | Population Mitotic Cells (%) [5]: 53.85% and 53.49% | Population Normal (%) [5]: 100% | Population Pyknosed Nuclei (%) [5]: 5.42% and 13.4% | Population Tubulin-Different-Phenotype (%) [5]: 0.8% and 1.52% | Total Cell Count [5]: 960 and 321 | Population Apoptotic (%) [6]: 45% and 53.85% | Population Fragmented Nuclei (%) [6]: 69.73% and 94.1% | Population Hoechst High Intensity Objects (%) [6]: 23.54% and 11.4% | Population Mitotic Cells (%) [6]: 55% and 46.15% | Population Normal (%) [6]: 76.46% and 88.6% | Population Pyknosed Nuclei (%) [6]: 2.07% and 0.82% | Population Tubulin-Different-Phenotype (%) [6]: 6.23% and 18.52% | Total Cell Count [6]: 1266 and 1798

COc1ccc2c(c1)C(C(=O)N(Cc1ccc(N(C)C)cc1)c1ccc(C(C)C)cc1)CCC2.Cl (stereo unspecified)
Population Apoptotic (%) [1]: 70% | Population Fragmented Nuclei (%) [1]: 36% and 17% | Population Healthy Nuclei (%) [1]: 54% and 73% | Population Hoechst High Intensity Objects (%) [1]: 4% and 3% | Population Membrane Permeable-Phenotype (%) [1]: 8% and 9% | Population Mitochondria Different-Phenotype (%) [1]: 5% and 3% | Population Mitotic Cells (%) [1]: 29% and 30% | Population Normal (%) [1]: 95% and 96% | Population Pyknosed Nuclei (%) [1]: 9% and 8% | Population Tubulin-Different-Phenotype (%) [1]: 4% and 2% | Total Cell Count [1]: 264 and 122 | Population Apoptotic (%) [2]: 38% and 60% | Population Fragmented Nuclei (%) [2]: 27% and 16% | Population Healthy Nuclei (%) [2]: 50% and 60% | Population Hoechst High Intensity Objects (%) [2]: 4% | Population Membrane Permeable-Phenotype (%) [2]: 73% and 43% | Population Mitochondria Different-Phenotype (%) [2]: 55% and 73% | Population Mitotic Cells (%) [2]: 61% and 40% | Population Normal (%) [2]: 95% | Population Pyknosed Nuclei (%) [2]: 22% and 23% | Population Tubulin-Different-Phenotype (%) [2]: 80% and 58% | Total Cell Count [2]: 224 and 113 | Population Apoptotic (%) [3]: 75% and 100% | Population Fragmented Nuclei (%) [3]: 27% and 18% | Population Healthy Nuclei (%) [3]: 61% and 73% | Population Hoechst High Intensity Objects (%) [3]: 4% and 2% | Population Membrane Permeable-Phenotype (%) [3]: 5% | Population Mitochondria Different-Phenotype (%) [3]: 4% and 1% | Population Mitotic Cells (%) [3]: 24% and 0% | Population Normal (%) [3]: 95% and 97% | Population Pyknosed Nuclei (%) [3]: 11% and 7% | Population Tubulin-Different-Phenotype (%) [3]: 4% and 2% | Total Cell Count [3]: 273 and 146 | Population Apoptotic (%) [4]: 71% and 86% | Population Fragmented Nuclei (%) [4]: 25% and 20% | Population Healthy Nuclei (%) [4]: 50% and 57% | Population Hoechst High Intensity Objects (%) [4]: 2% and 9% | Population Membrane Permeable-Phenotype (%) [4]: 54% and 45% | Population Mitochondria Different-Phenotype (%) [4]: 42% and 53% | Population Mitotic Cells (%) [4]: 28% and 13% | Population Normal (%) [4]: 97% and 90% | Population Pyknosed Nuclei (%) [4]: 24% and 22% | Population Tubulin-Different-Phenotype (%) [4]: 49% and 48% | Total Cell Count [4]: 224 and 115 | Population Apoptotic (%) [5]: 80% and 93% | Population Fragmented Nuclei (%) [5]: 21% and 17% | Population Healthy Nuclei (%) [5]: 65% and 73% | Population Hoechst High Intensity Objects (%) [5]: 2% and 3% | Population Membrane Permeable-Phenotype (%) [5]: 10% and 6% | Population Mitochondria Different-Phenotype (%) [5]: 5% and 4% | Population Normal (%) [5]: 97% and 96% | Population Pyknosed Nuclei (%) [5]: 13% and 8% | Population Tubulin-Different-Phenotype (%) [5]: 3% and 2% | Total Cell Count [5]: 369 and 203 | Population Apoptotic (%) [6]: 73% and 92% | Population Fragmented Nuclei (%) [6]: 21% and 26% | Population Healthy Nuclei (%) [6]: 47% and 49% | Population Hoechst High Intensity Objects (%) [6]: 3% and 8% | Population Membrane Permeable-Phenotype (%) [6]: 43% | Population Mitochondria Different-Phenotype (%) [6]: 26% and 36% | Population Normal (%) [6]: 96% and 91% | Population Pyknosed Nuclei (%) [6]: 30% and 24% | Population Tubulin-Different-Phenotype (%) [6]: 31% and 42% | Total Cell Count [6]: 265 and 126
